# Runt-CBFb FRET: inhibitors of human RUNX1 Runt domain binding to CBFb; Q01196+Q13951; Cerulean-Runt/Venus-CBFb FRET ratio 530/480, 1 h; inhibition, % at 20 µM; 0.46% of 220,000 active; AID 1496;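 active = inhibition over about 50% at 20 µM in the single-dose screen, limit read from the data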;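 also: 0% = DMSO wells and 100% = excess unlabeled CBFb competitor control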
# Target sequence (Q01196 whole entry, looked up, the tested form may be a part): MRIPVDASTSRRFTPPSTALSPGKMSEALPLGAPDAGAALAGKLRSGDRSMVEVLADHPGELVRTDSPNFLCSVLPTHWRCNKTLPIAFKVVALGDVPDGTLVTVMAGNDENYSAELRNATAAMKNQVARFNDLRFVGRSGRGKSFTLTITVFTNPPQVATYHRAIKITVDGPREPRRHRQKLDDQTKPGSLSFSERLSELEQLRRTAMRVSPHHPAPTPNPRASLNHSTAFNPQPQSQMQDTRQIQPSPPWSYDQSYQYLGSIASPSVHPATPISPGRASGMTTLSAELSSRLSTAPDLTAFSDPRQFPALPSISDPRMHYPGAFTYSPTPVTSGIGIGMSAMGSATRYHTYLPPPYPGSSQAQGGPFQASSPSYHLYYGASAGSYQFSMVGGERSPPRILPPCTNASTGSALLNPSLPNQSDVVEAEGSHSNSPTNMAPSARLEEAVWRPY
# Target sequence (Q13951 whole entry, looked up, the tested form may be a part): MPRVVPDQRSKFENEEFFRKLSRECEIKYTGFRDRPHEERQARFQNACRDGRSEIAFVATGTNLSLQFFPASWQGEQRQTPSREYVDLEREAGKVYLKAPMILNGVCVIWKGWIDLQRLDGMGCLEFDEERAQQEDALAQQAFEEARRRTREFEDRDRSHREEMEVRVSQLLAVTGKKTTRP
#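 Doses: 20 µM compound in 1% DMSO | Material: Cerulean-labeled Runt domain protein | Amount: Each fluorescent fusion protein 100 nM | Schedule: Two 1 h room-temperature incubations shielded from light | Measured by: FRET fluorescence | Evaluation: Loss of energy transfer signal | Controls: Unlabeled CBFb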
# Runt-SMMHC FRET: Runt domain-CBFb-SMMHC interaction inhibition | Q01196+Q13951 | Cerulean-Runt/Venus-CBFb-SMMHC FRET ratio 530/480, 1 h | inhibition, % at 20 µM | AID 1434 | 0.74% of 220,000 active;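 active = mean inhibition across duplicate retests at 20 µM reaching about 50%, limit read from the data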;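 also: 0% = DMSO wells and 100% = wells with excess untagged CBFb-SMMHC; inhibitors lower the FRET ratio by blocking Runt binding to CBFb-SMMHC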
# RanGTP-Imp inh: disruptors of Ran-importin-beta complex formation – biochemical, FRET, CFP-Ran, YFP-importin-beta, homogeneous, primary screen | inhibition, % (no concentration beside the values) | cell-free CFP-Ran/YFP-importin-beta FRET ratio | AID 2216 | 1.1% of 300,000 active;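 active = more than half of the replicate wells show a fall in the fluorescence ratio signal beyond about 16%, limit read from the data, passing the limit was not always enough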;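 also: 0% = DMSO wells and 100% = Ran loaded with GDP instead of GTP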
# Hck Nef HTS: inhibitors of human Hck kinase activated by Nef. Recombinant Hck-YEEI plus Nef, Z-Lyte FRET kinase assay. P08631. 0.68% of 220,000 active. inhibition, % at 20 µM;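 active = Hck-Nef kinase inhibition above about 50%, limit read from the data; inactive = inhibition below that limit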;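 also: 0% = DMSO with Hck plus Nef and 100% = Hck alone without Nef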
# The depositor's hits bear a star; . = no result shown; ! = not confirmed by another sample. Hits are enriched below; roughly 1.9% of the tested compounds scored in any of these assays.
SMILES,Runt-CBFb FRET,Runt-SMMHC FRET,RanGTP-Imp inh,Hck Nef HTS
COC(=O)C1=CN(CC2CCCO2)C=C(C(=O)OC)C1c1ccccc1C(F)(F)F (stereo unspecified),106*,82*,62*,31
Cc1ccc(NC(NC(=O)OCCn2c([N+](=O)[O-])cnc2C)C(Cl)(Cl)Cl)cc1 (stereo unspecified),0,-1,18*,1
Cc1nn(C)c(C)c1NC(=O)CN1CCC(O)(c2ccc3c(c2)OCO3)CC1,-2,-3,6,0
O=C1C/C(=C\c2c(F)cccc2Cl)N2CCC1CC2,-1,-5,53*,13
O=C(Cc1ccc(F)cc1)Nc1ccc(S(=O)(=O)N2CCCCC2)cc1,0,1,-3,18
O=[N+]([O-])c1ccc(C2Oc3ccccc3C3CC(c4ccccc4)=NN32)s1 (stereo unspecified),-8,-2,.,3
C=CCc1ccccc1OCC(=O)O,2,-8,3,9
Cc1nn(Cc2cccc(F)c2)c(C)c1NC(=O)c1c(Cl)cnn1C,-1,0,3,10
O=C(O)C1CCCCC1C(=O)Nc1nc(-c2ccc(Cl)s2)cs1 (stereo unspecified),17,8,-4,70*
CCN(CC)C(=S)Nc1cc(C(=O)OC)ccc1C(=O)OC,20,32,38*,4
Cc1ccc(S(=O)(=O)N(CC(=O)NCC2CCCO2)C2CCCCC2)cc1 (stereo unspecified),.,.,-1,.
C#CCOc1ccc(C2C3=C(CC(C)(C)CC3=O)N(CC(=O)O)C3=C2C(=O)CC(C)(C)C3)cc1,.,.,162*,.
Cc1ccc(-n2c(-c3cccs3)nc3nc4ccccc4nc32)cc1,0,-86,1,5
Cc1nn(CC(=O)O)c(C)c1Cl,-1,1,-2,0
Cn1c(/C=C/c2ccc(Cl)cc2)nc2ccccc2c1=O,.,.,20*,.
CSC1=N/C(=C\c2c(F)cccc2Cl)C(=O)S1,2,2,-2,2
CCCc1c(C)c(C#N)c2nc3ccccc3n2c1NCCCN1CCOCC1,20,54*,9,16
COC(OC)c1ccnc(-c2ccc(OC(C)=O)cc2)n1,-1,-1,2,22
Cc1ccc(S(=O)(=O)Oc2ccc(C3C4=C(CCCC4=O)OC4=C3C(=O)CCC4)cc2)cc1,.,-6,1,2
CC(C)OC(=O)/C(=C\c1cccc2ccccc12)NC(=O)c1ccccc1,-2,4,0,2
CCS(=O)(=O)N1Cc2ccccc2CC1C(=O)Nc1ccc(F)cc1 (stereo unspecified),2,80*,1,-2
CCCCOC(=O)C(C#N)c1nc2ccccc2nc1N1CCN(Cc2ccc3c(c2)OCO3)CC1 (stereo unspecified),43,75*,.,-1
CCN1/C(=C/C=C/c2sc3ccccc3[n+]2CC)Sc2ccccc21,.,.,26*,.
O=C(N/N=C/c1c(O)n(Cc2ccccc2)c(=O)c2ccccc12)c1cccnc1,36,87*,0,-25
CC1(C)CC(=O)c2cnc3c(C#N)cnn3c2C1,0,-2,115*,-7
SMILES,Runt-CBFb FRET,Runt-SMMHC FRET,RanGTP-Imp inh,Hck Nef HTS
COC(=O)c1cc(S(=O)(=O)Nc2ccc(C)cn2)c[nH]1,.,.,4,.
CC(=O)N1CCc2cc(S(=O)(=O)NC(CC(C)C)C(=O)N3CCn4c3nc3ccccc34)ccc21 (stereo unspecified),-6,-1,-7,0
COc1ccc(N2CCN(C(CNS(=O)(=O)c3ccccc3)c3ccccc3)CC2)cc1 (stereo unspecified),.,.,-1,.
CN1c2ccccc2C(O)=C(C(=S)Nc2ccccc2)S1(=O)=O,4,5,8,2
N#Cc1ccccc1NC1=CC(=O)CCC1,-2,2,58*,1
COc1ccc2c(c1)c(C(=O)CN1CCN(C(=O)c3ccco3)CC1)c(C)n2C,-3,-38,19*,2
CCCn1c(C)nc2c(c1=O)c1nc3ccccc3nc1n2CCC1=CCCCC1,22,64*,1,5
CCCCNC(=O)c1cc2c(=O)n3cccc(C)c3nc2n1C,5,19,.,.
Cc1ccc(-c2cc(C(=O)NCCCN3CCOCC3)c3ccccc3n2)cc1C,.,.,-1,.
COc1ccccc1N=c1oc2cc(O)ccc2cc1C(=O)NCC1CCCO1 (stereo unspecified),43,-10,174*,72*
Cc1noc(C(=O)NCC2CCCO2)c1Cl (stereo unspecified),.,.,23*,.

# Screening results (PubChem BioAssay)
